Source: PubChem BioAssay
Calls of active or inactive are those of the source.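 How the source made its calls, unless noted: active means fluorescence slope higher than the sample average by over 3 SD (cut at about -0.22 in these data, passing the limit was not always enough); inactive means the rest.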

Columns and labels:
[1] = inhibitors of TNFa-induced NFkB p65 translocation, primary screen, imaging, HUVEC, MLSMR starter and 10KST1 sets (AID 438;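 active means inhibition above 20% together with a positive visual image hit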;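 further: compound added about 3h40 before a 20 min TNFalpha stimulation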;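 on inhibition: signal is the nuclear over cytoplasmic p65 intensity ratio per well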); conditions: HUVEC TNFa-induced p65 nuclear translocation; cell count: measured here: nuclei count (cytotoxicity indicator), at 2.08 µM; inhibition: at 2 µM, stronger effect = higher value, 0% TNFa-plus-vehicle, 100% no-TNFa wells
[2] = reduction of polyQ htt aggregates in cells – imaging, exon1htt(103Q)mCFP cells, high-content imaging, primary screen (AID 483;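 active means visual image review flags a hit and inhibition of aggregation exceeds 20%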;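 further: compound exposure lasted 3 days before fixation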;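 on nuclei count: percent of the per-plate median nuclei count of sample wells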); conditions: exon1htt(103Q)mCFP cell line, aggregate imaging, at 2 µM; inhibition of aggregation: stronger effect = higher value; nuclei count: measured here: cell count, toxicity
[3] = endothelial E-selectin expression blockers – imaging, HUVEC, immunofluorescence, MLSMR starter and 10KST1 sets, primary screen (AID 487;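 active means visually confirmed hit in the image check and inhibition above 20%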;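 on inhibition: signal is fraction of cell area covered by stained E-selectin grains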;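 on nuclei count: 100% = median nuclei count of all wells on the same plate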); conditions: HUVEC TNFalpha-induced E-selectin immunofluorescence imaging, at 2 µM; inhibition: stronger effect = higher value; nuclei count: measured here: cell number, toxicity
[4] = molecular target: Voltage-gated potassium channel subunit beta-2 (Rattus norvegicus) (UniProt P62483); assay: inhibitors of rat Kvbeta2 reductase activity – biochemical, NADPH fluorescence, primary screen (AID 622); conditions: recombinant KvBeta, 4-cyanobenzaldehyde reduction, at 10 µM, stronger effect = higher value;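 further: slope of raw intensity against log time taken from 70 to 1610 s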
[5] = molecular target: Voltage-gated potassium channel subunit beta-2 (Rattus norvegicus) (UniProt P62483); assay: enhancers of rat Kvbeta2 NADPH turnover – biochemical, NADPH fluorescence, primary screen (AID 623;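 active means NADPH fluorescence slope more negative than the mean of all samples by about 3 SD, 99.7% confidence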;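 further: fluorescence intensity change per second fitted from 20 to 320 s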); conditions: Recombinant KvBeta, NADPH fluorescence decrease slope, 10 min; at 10 µM; stronger effect = lower value
[6] = molecular target: Muscarinic acetylcholine receptor M4 (Homo sapiens) (UniProt P08173); assay: M4-linked GIRK flux change, two-sided – cell-based, HEK293 M4/GIRK, thallium flux, BTC-AM, M4 allosteric agonist project, primary screen (AID 625;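 active means fluorescence slope after compound addition differing from the mean of all tested samples at 99.7% confidence, mostly higher but some lower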;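 further: thallium influx through GIRK channels coupled to M4 in HEK293 cells with BTC-AM dye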); conditions: at 10 µM, actives lie on both sides
Method in brief: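 assay system = HEK293 cells with M4 receptor and GIRK channels | medium = pH 7.3 thallium assay buffer | doses = 10 µM final, single point | timing = cells overnight at 37 °C, BTC-AM loading 1 h, reads 2 min total | signal = BTC-AM fluorescence, 1 Hz kinetic reads | read-out = post-addition slope, 15–24 s, of baseline-normalized fluorescence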

[7] = blockers of RIG-like receptor reporter activation – cell-based, Sendai virus stimulus, luciferase, 10K MLSCN set, TLR/RLR signaling modifier project, primary screen (AID 602276;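 active means inhibition at or above 50% at 10 µM; inactive means inhibition below 50%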;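 further: firefly luciferase from ISG56 promoter only with Renilla not read in this screen; 0% = Sendai virus plus DMSO and 100% = medium plus DMSO without virus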); conditions: HEK293 RL24 IRF3 luciferase reporter, at 10 µM, stronger effect = higher value
[8] = TLR3 IRF3 reporter activation blockers – cell-based, poly I:C stimulus, luciferase, 10K MLSCN set, primary screen (AID 602277;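 active means inhibition of the reporter signal at or above 50%; inactive means inhibition below 50%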); conditions: HEK293-TLR3 RL24 IRF3 luciferase reporter, at 10 µM, stronger effect = higher value

Chain of Muscarinic acetylcholine receptor M4 (Homo sapiens) (P08173 whole entry, looked up): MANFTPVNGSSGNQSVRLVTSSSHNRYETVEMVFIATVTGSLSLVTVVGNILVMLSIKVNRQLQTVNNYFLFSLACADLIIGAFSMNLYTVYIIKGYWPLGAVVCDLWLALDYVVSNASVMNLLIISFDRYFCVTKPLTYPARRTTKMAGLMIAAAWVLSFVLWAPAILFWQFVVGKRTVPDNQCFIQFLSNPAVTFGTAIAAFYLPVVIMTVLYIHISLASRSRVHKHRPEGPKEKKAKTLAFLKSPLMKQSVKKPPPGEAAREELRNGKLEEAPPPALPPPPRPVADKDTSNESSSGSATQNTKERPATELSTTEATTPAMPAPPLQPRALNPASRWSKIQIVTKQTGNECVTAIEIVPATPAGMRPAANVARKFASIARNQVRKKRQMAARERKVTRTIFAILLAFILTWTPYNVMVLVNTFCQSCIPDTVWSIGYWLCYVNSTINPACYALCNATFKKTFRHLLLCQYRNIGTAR
Chain of Voltage-gated potassium channel subunit beta-2 (Rattus norvegicus) (P62483 whole entry, looked up): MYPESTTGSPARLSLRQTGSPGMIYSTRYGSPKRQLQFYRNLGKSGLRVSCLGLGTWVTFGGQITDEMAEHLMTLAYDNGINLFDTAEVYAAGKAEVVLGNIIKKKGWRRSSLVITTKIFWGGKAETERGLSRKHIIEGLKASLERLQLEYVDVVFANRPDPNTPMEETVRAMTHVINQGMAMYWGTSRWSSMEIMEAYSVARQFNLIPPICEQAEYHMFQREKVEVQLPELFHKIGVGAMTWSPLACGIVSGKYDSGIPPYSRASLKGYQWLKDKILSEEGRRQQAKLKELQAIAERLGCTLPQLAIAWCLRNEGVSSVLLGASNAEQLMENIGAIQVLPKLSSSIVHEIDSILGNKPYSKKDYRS

Row | SMILES | cell count [1] | inhibition [1] | inhibition of aggregation [2] | nuclei count [2] | inhibition [3] | nuclei count [3] | fluorescence slope [4] | NADPH fluorescence slope [5] | fluorescence slope [6] | inhibition [7] | inhibition [8]
1 | Cc1cccc(C)c1NC(=O)N1CCN(C2CCCCC2)CC1 | 364 | 1.2% (inactive) | -2% (inactive) | 106% | -8.3% (inactive) | 106% | -0.578 (inactive) | -3.9e-05 (inactive) | 0.00564 (inactive) | -1.81% (inactive) | 18.1% (inactive)
2 | CCOC(=O)c1ccc(NC(=O)CC2SC(=NC)N(C)C2=O)cc1 (stereo unspecified) | 401 | 14.6% (inactive) | -8.2% (inactive) | 103% | -14.5% (inactive) | 110% | -0.48 (inactive) | -5.8e-05 (inactive) | 0.00547 (inactive) | 13.7% (inactive) | 17.7% (inactive)
3 | CC(=O)c1c(NCCc2ccccc2)cc(C)oc1=O | 577 | 8.2% (inactive) | 8.3% (inactive) | 104% | -32.4% (inactive) | 106% | -0.259 (inactive) | -2.2e-05 (inactive) | 0.00739 (inactive) | -1.27% (inactive) | 11% (inactive)
4 | OCCn1c(CSc2nnc(-c3ccco3)n2-c2ccccc2)nc2ccc(Cl)cc21 | 724 | 10.5% (inactive) | 6.6% (inactive) | 78.4% | 14.6% (inactive) | 90.8% | -0.574 (inactive) | -3.2e-05 (inactive) | 0.00847 (inactive) | 9.6% (inactive) | 24.7% (inactive)
5 | O=C1C2C3C=CC(C3)C2C(=O)N1CNc1ccc(O)cc1 (stereo unspecified) | 307 | 8.9% (inactive) | -9.8% (inactive) | 108% | 32.1% (inactive) | 106% | -0.507 (inactive) | 2.6e-05 (inactive) | 0.00588 (inactive) | 4.46% (inactive) | 2.67% (inactive)
6 | CCCC(=O)Nc1ccccc1NC(=O)CCC | 353 | -5.6% (inactive) | -10.5% (inactive) | 103% | -23.8% (inactive) | 109% | -0.434 (inactive) | -6e-05 (inactive) | 0.00516 (inactive) | 14.4% (inactive) | 15.4% (inactive)
7 | COc1cc(NC(=O)c2ccco2)c(OC)cc1NC(=O)CCC(=O)Nc1cc(C)cc(C)c1 | 534 | -0.3% (inactive) | 18.3% (inactive) | 72.2% | 26.4% (inactive) | 68.3% | -0.279 (inactive) | 6.9e-06 (inactive) | 0.00626 (inactive) | 16% (inactive) | 27.3% (inactive)
8 | NC1=NC(c2ccc(Cl)cc2)n2c(nc3ccccc32)N1 (stereo unspecified) | 780 | 3.5% (inactive) | -8.4% (inactive) | 125% | -15.2% (inactive) | 113% | -0.584 (inactive) | 1.3e-05 (inactive) | 0.00539 (inactive) | 16.5% (inactive) | 18.6% (inactive)
9 | Cc1ccc(-n2c3c(cc(C(=O)O)c2=O)C(=O)CC(C)(C)C3)cc1 | 418 | 2.8% (inactive) | 6.9% (inactive) | 109% | 3.1% (inactive) | 110% | -0.377 (inactive) | 4.6e-05 (inactive) | 0.00507 (inactive) | 17% (inactive) | 24.4% (inactive)
10 | Cn1nc(C(=O)Nc2cccc(C(F)(F)F)c2)ccc1=O | 357 | 9.9% (inactive) | -1.2% (inactive) | 100% | -46.7% (inactive) | 104% | -0.576 (inactive) | 4e-05 (inactive) | 0.00652 (inactive) | 5.35% (inactive) | -5.97% (inactive)
11 | CCOC(=O)C1CCN(C(=O)C2CCN(S(=O)(=O)c3cc(Cl)ccc3Cl)CC2)CC1 | 738 | -4.9% (inactive) | 14.8% (inactive) | 91.3% | 4.5% (inactive) | 96.7% | -0.542 (inactive) | 2.5e-05 (inactive) | 0.00485 (inactive) | 16% (inactive) | 9.65% (inactive)
12 | Cc1ccc(CNC(=O)c2coc(=O)c3ccccc23)o1 | 581 | 0.6% (inactive) | 4.6% (inactive) | 102% | 58.5% (inactive) | 55.6% | -0.445 (inactive) | -0.000402 (inactive) | 0.00482 (inactive) |  | 98.4% (active)
